# Hits are enriched below; roughly 2% of the tested compounds scored in any of these assays.
# EBI2 antag: EBI2 (human) antagonism | inhibition, % at 5 µM | AID 651636 | P32249 | 0.81% of 360,000 active | EBI2 beta-arrestin recruitment, luminescence, 7a,25-OHC stimulated; in the data active = inhibition above about 38%;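 also: enzyme fragment complementation signal reports receptor beta-arrestin coupling in cells; 0% = agonist plus DMSO wells and 100% = wells without agonist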
# APJ antag: antagonists of human APJ apelin receptor | CHO-K1 APJ beta-arrestin complementation, luminescence | 0.32% of 330,000 active | AID 2521 | inhibition, % at 20 µM;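 active = inhibition above about 40% at 20 µM, limit read from the data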;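 also: cells challenged with 10 nM apelin-13 agonist together with compound; plate controls were apelin-13 plus DMSO wells for no effect and DMSO wells lacking apelin-13 for full effect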
# Target sequence (P35414 whole entry, looked up): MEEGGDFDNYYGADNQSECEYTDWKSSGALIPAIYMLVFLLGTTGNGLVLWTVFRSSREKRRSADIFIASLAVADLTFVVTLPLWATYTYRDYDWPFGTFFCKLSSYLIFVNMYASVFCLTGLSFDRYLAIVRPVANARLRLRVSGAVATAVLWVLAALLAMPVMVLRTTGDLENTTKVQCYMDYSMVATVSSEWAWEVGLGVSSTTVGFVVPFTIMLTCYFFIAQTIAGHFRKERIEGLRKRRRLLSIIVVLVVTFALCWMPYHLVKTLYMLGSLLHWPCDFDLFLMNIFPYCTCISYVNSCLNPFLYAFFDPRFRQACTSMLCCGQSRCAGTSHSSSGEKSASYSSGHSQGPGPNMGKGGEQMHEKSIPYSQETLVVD
# APJ agonist: APJ receptor agonism. P35414. CHO-K1 APJ PathHunter beta-arrestin, luminescence; 0% DMSO wells, 100% apelin. activation, % at 20 µM. 0.11% of 330,000 active;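 active = activation more than six SD over the plate average, tested at 20 µM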;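 also: 0% = DMSO alone and 100% = apelin-13 at 10 nM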
#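 Material: CHO-K1 APJ beta-arrestin complementation cell line; Input: cell density 1000 per well; Incubation: compound stimulation 90 min at 25 °C, detection 60 min; Signal: luminescence from split beta-galactosidase complementation, Galacton Star/Emerald II substrate; Controls: DMSO-only wells as negative, 10 nM Apelin-13 as positive control.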
# FXN GAA850 act: frataxin GAA850 promoter activation. HEK293 lucGAA850 FXN promoter luciferase reporter, 24 h; percent of 10 µM SAHA response. 0.56% of 360,000 active. activation, % at 6 µM. AID 540364;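 active = activation above the average of all compounds screened plus 3 SD, cutoff fixed separately per campaign, cut at about 7.5% in these data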;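 also: 0% = DMSO wells and 100% = 10 µM SAHA wells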
# CXCR6 block: CXCR6 (human) receptor inhibition; O00574; CHO-K1 PathHunter CXCR6 beta-arrestin, luminescence; inhibition, % at 20 µM; 0.36% of 360,000 active; AID 602244; in the data active = inhibition above about 34%, passing the limit was not always enough;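 also: antagonist mode with CXCL16 agonist at 10 nM final; 0% = 10 nM CXCL16 with DMSO and 100% = unstimulated wells without agonist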
# CCR6 antagonist: blocks CCL20-driven beta-arrestin recruitment at human CCR6. CHO-K1 CCR6 PathHunter beta-arrestin, luminescence, CCL20-stimulated. P51684. inhibition, % at 20 µM. 0.49% of 340,000 active;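 active = compounds whose inhibition of the agonist-driven luminescence signal at 20 µM reaches about 50%, limit read from the data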;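 also: cells stimulated with CCL20 at 14 nM final; plate controls were DMSO with CCL20 for no effect and DMSO without agonist for full effect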
# EBI2 antag conf: EBI2 (human) antagonism, single concentration confirmation; shares compounds with EBI2 antag; EBI2 beta-arrestin luminescence, 7a,25-OHC antagonism; inhibition, % at 5 µM; 29% of 2,400 active;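 active = inhibition of at least 50%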
# EBI2 ag: counter-screen for EBI2 antagonists: EBI2 agonist activity; shares compounds with EBI2 antag; EBI2-expressing cells, agonist mode, luminescence, 60 min; 0% vehicle, 100% 7α,25-dihydroxycholesterol control; activation, % at 5 µM; 2,400 tested, under 10 active;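 active = activation of at least 50%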
# bGal counter: beta-galactosidase inhibition counter-screen; shares compounds with EBI2 antag; purified beta-galactosidase, luminescent Galacton Star, 15 min; inhibition, % at 5 µM; 1% of 2,400 active; AID 652176;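 active = replicate-average signal at least 3 plate SD below neutral wells, shown as high inhibition, flagging enzyme-inhibiting false positives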;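 also: 0% = DMSO wells with enzyme and 100% = wells lacking enzyme; higher means stronger loss of beta-gal luminescence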
# An asterisk follows results filed as active; x = no result given.
SMILES,EBI2 antag,APJ antag,APJ agonist,FXN GAA850 act,CXCR6 block,CCR6 antagonist,EBI2 antag conf,EBI2 ag,bGal counter
COc1ccc(-c2nc3cc(C)c(Br)c(C)n3c2Cc2ccccc2C(F)(F)F)cc1OC,41*,x,x,x,1,x,39,0,-15
COc1ccc(-c2cc(C(=O)N3CCN(C(c4ccccc4)c4ccccc4)CC3)no2)cc1,91*,0,-5,2,0,13,76*,0,9
CC(=O)c1ccc(NC(=O)C(C)Sc2nnc(C3CCCCC3)o2)cc1 (centres undefined),x,11,-3,x,x,x,x,x,x
Cc1cc(C)c(S(=O)(=O)N(C2=NCCS2)S(=O)(=O)c2c(C)cc(C)cc2C)c(C)c1,56*,6,-2,1,-1,15,18,0,-4
C(=C/c1nccc2c1[nH]c1ccccc12)/c1ccc2c(c1)OCO2,56*,x,x,1,-8,0,43,1,4
COc1cc(OC)cc(C(=O)N2CCN(C(=O)c3cccc(F)c3)CC2)c1,5,1,-1,-1,-5,7,x,x,x
COCCCNC(=O)c1ccc2c(=O)n(Cc3ccc(Cl)cc3)c(=S)[nH]c2c1,0,16,-2,1,3,14,x,x,x
COC(C(=O)N/N=C(\C)c1ccc(O)cc1)c1ccccc1 (centres undefined),-1,-5,-1,2,-5,-2,x,x,x
COc1ccc(S(=O)(=O)NCCc2ccc(F)cc2)cc1,5,8,3,1,-12,-10,x,x,x
O=C(CSc1ccc(Cl)cc1)Nc1ccccc1N1CCN(C(=O)c2ccc(Cl)cc2)CC1,43*,-1,0,-6,9,11,14,0,5
C=CCN1C(=O)NC(c2ccc(OC)cc2)(C(F)(F)F)S/C1=C(\C#N)c1nnc(N2CCOCC2)n1-c1ccccc1 (centres undefined),68*,-7,-4,2,-2,-3,69*,0,6
COc1ccc(/C=N/NC(=O)Nc2cccc3nsnc23)c(OC)c1,53*,-1,1,1,-6,-2,28,1,5
Cc1nc2n[nH]c(N)c2nc1C,0,x,x,0,-2,x,x,x,x
O=C(NCc1nc(-c2ccc(C(F)(F)F)cc2)no1)Nc1cc(Cl)cc(Cl)c1,7,-13,0,1,-3,-1,x,x,x
Cc1ccc(C(CC(=O)O)NC(=O)c2ccc(S(=O)(=O)N3CC(C)OC(C)C3)cc2)cc1 (centres undefined),-2,-3,-6,0,6,6,x,x,x
Cc1ccc(S(=O)(=O)N2CCN(C(=O)c3ccc(-n4cncn4)c([N+](=O)[O-])c3)CC2)c(C)c1,64*,x,x,0,-17,x,23,0,-13
COc1ccc(Nc2nc(-c3cc4cccc(OC)c4oc3=O)cs2)cc1,43,1,-3,6,6,6,x,x,x
CSc1ccc(/C=C/C(=O)c2ccc(NC(=O)C(C)C)cc2)cc1,75*,-3,-1,2,13,7,66*,-1,-6
CCOC(=O)C1CCN(c2ncnc3c2cnn3C)CC1,-6,12,-3,1,-7,-3,x,x,x
CC(C)C[C@@H](CN1CCC[C@@H]1CN1C(=S)NC[C@@H]1Cc1ccc(O)cc1)N1C[C@H](Cc2ccc(O)cc2)N(CC2CCCCC2)C1=S,89*,x,x,x,1,x,42,-1,-11
CCOc1ccc(NC(=S)Nc2ccc(Br)cc2Cl)cc1,68*,-5,-3,0,10,14,43,2,-2
O=C(c1ccccc1)N1CCC(c2nc(-c3ccc(S(=O)(=O)N4CCOCC4)cc3)no2)CC1,21,21,-2,-1,8,-2,x,x,x
CC(C)[C@H](CO)NC(=O)[C@H]1O[C@@H](n2ccc(=O)[nH]c2=O)[C@H](O)[C@@H]1O,-3,x,x,x,5,x,x,x,x
Clc1ccc(-c2nnc(CSc3nnc(-c4cccs4)n3Cc3ccccc3)o2)cc1,88*,16,1,-2,5,8,60*,1,4
CCOC(=O)N1CCN(C(=O)/C=C/c2cccc([N+](=O)[O-])c2)CC1,48*,2,1,2,-6,8,26,-1,-11
SMILES,EBI2 antag,APJ antag,APJ agonist,FXN GAA850 act,CXCR6 block,CCR6 antagonist,EBI2 antag conf,EBI2 ag,bGal counter
CCOc1ccc(OCC)c(NC(=O)CN(c2ccc(OC)cc2)S(=O)(=O)c2c(C)noc2C)c1,69*,-2,-2,1,4,12,21,0,1
COc1ccc(C(C)=O)cc1COC(=O)C1CCN(C(=O)c2ccc(Cl)cc2)CC1,77*,0,-4,2,-1,14,39,1,9
Cc1cc(C2(c3ccc(O)c(C)c3)C(=O)Nc3ccccc32)ccc1O,67*,8,-1,0,5,-9,37,-1,-12
O=C(c1cc2ccccc2o1)N1CCN(S(=O)(=O)/C=C/c2ccccc2)CC1,92*,1,-2,-1,-11,23,86*,1,0
C[C@@H]1CN([C@@H](C)CO)C(=O)c2cc(Br)cnc2O[C@H]1CN(C)C(=O)Cc1cccnc1,-5,x,x,1,1,x,x,x,x
CC(C)CC1Nc2ncnc(N3CCCCC3)c2N(Cc2ccccc2)C1=O (centres undefined),2,21,1,1,4,17,x,x,x
COc1ccc(OCCNC(=O)c2cccc(Oc3ccc(C(F)(F)F)cc3[N+](=O)[O-])c2)cc1,43*,7,0,-2,4,19,17,-2,-14
CC(C)NC(=S)N/N=C1\CCCCc2ccccc21,-10,8,-3,-1,19,30,x,x,x
CCCC(C)NC(=O)COc1ccc(Sc2ccc(OCC(=O)NC(C)CCC)cc2)cc1 (centres undefined),43*,-7,3,-1,4,21,27,2,-2
O=C(NC(=S)Nc1ccccc1C(=O)O)c1cncc(Br)c1,1,21,-4,1,-12,-6,x,x,x
COc1ccc(/C=C/C(=O)NC(=S)Nc2cc3oc4ccccc4c3cc2OC)cc1,65*,1,-3,3,8,15,45,1,2

# From PubChem BioAssay
